Here are results for 18 compounds from ChEMBL document CHEMBL5154861, “Overcoming Paradoxical Kinase Priming by a Novel MNK1 Inhibitor” (J Med Chem, 2022).

The source made the active and inactive calls. The calls are words filed in the database; no cut-off is given here.

Series [1] addresses T1, MAP kinase-interacting serine/threonine-protein kinase 1 (Homo sapiens, UniProt Q9BUB5). Briefly: Inhibition of human recombinant full length GST-tagged MNK1 expressed in baculovirus expression system assessed as residual activity at 10 uM using S6 peptide as substrate in presence of [gamma-33P]-ATP incubated for 60 mins by radiometric scintillation counting method relative to control. In short, it runs like this:
(§1)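 Radiometric 33PanQinase assay at 10 μM compound (final 1% DMSO). The buffer was 70 mM HEPES-NaOH pH 7.5 with 3 mM MgCl2, 3 mM MnCl2, 3 μM orthovanadate, 1.2 mM DTT and 50 μg/mL PEG20000. […] Reactions ran 60 min at 30 °C, were stopped with 2% H3PO4 and read by scintillation. Residual activity was calculated against high/low controls.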
Target sequence in this assay (Q9BUB5 whole entry, looked up): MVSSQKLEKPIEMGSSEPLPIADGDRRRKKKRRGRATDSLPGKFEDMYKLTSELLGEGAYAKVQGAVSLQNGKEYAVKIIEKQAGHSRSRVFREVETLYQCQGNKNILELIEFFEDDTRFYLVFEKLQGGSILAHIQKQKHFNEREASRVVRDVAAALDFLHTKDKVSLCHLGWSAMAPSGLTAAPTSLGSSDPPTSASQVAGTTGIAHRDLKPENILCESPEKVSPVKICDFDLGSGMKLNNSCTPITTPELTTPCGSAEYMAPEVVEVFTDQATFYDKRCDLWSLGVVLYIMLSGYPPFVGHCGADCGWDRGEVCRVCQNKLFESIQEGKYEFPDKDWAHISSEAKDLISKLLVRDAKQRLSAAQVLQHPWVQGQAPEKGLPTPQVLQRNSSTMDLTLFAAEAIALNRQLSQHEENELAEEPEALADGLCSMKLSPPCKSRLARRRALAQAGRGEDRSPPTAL

Series [2] has as its target T2, MAP kinase-interacting serine/threonine-protein kinase 2 (Homo sapiens, UniProt Q9HBH9). As to the kind of experiment: Inhibition of human recombinant full length GST-tagged MNK2 expressed in insect cells assessed as residual activity at 10 uM using S6 peptide as substrate in presence of [gamma-33P]-ATP incubated for 60 mins by radiometric scintillation counting method relative to control. In short, it runs like this: as §1
Target sequence in this assay (Q9HBH9 whole entry, looked up): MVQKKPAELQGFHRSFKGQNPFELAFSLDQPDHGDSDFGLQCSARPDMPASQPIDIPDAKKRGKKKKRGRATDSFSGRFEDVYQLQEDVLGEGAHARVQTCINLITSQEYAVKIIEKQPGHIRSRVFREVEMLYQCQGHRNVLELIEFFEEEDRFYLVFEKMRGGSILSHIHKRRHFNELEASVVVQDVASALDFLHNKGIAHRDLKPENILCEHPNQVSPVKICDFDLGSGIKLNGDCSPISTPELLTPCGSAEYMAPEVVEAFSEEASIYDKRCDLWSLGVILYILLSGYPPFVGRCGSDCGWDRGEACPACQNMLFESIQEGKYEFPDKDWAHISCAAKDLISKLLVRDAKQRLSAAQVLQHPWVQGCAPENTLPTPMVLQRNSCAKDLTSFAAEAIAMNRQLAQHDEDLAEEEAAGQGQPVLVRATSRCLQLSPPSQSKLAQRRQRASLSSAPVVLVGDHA

Series [3] is filed under the species Homo sapiens. Briefly: Selectivity ratio of IC50 for inhibition of human recombinant full length GST-tagged MNK2 to IC50 for inhibition of human recombinant full length GST-tagged MNK1. In short, it runs like this:
(§2)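 Ten compound concentrations from 5 × 10–5 to 1.5 × 10–9 M were tested, and residual activity was calculated from cpm relative to high and low controls.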

Series [4] has as its target T1, MAP kinase-interacting serine/threonine-protein kinase 1. Briefly: Inhibition of human recombinant full length GST-tagged MNK1 expressed in baculovirus expression system using S6 peptide as substrate in presence of [gamma-33P]-ATP incubated for 60 mins by radiometric scintillation counting method. In short, it runs like this: as §2
Target sequence in this assay (Q9BUB5 whole entry): as the sequence (Q9BUB5 whole entry, looked up) above
The target in series [5] is T3, MAP kinase-interacting serine/threonine-protein kinase 1/2 (Homo sapiens) (UniProt Q9HBH9+Q9BUB5). As to the kind of experiment: Inhibition of MNK1/MNK2 in human MDA-MB-231 cells assessed as reduction in eIF4E phosphorylation incubated for 24 hrs by Western blot analysis. The series is classed as cell-based. The following applies: dose 0.3-10 µM, DDE = dose-dependent effect. The gist of the method: (§3)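 MDA-MB-231 cells, grown in DMEM with 10% heat-inactivated FBS and pen/strep at 37 °C and 5% CO2, were seeded at 6000 cells/cm2 24 h before a 24 h inhibitor exposure. DMSO was kept below 0.5% as the vehicle control. Total lysates (RIPA-type buffer with phosphatase/protease inhibitors, 20–25 μg) were immunoblotted with phospho- and total antibodies at 1:1000, using ECL detection.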

Series [6] has as its target T2, MAP kinase-interacting serine/threonine-protein kinase 2. As to the kind of experiment: Inhibition of human recombinant full length GST-tagged MNK2 expressed in insect cells using S6 peptide as substrate in presence of [gamma-33P]-ATP incubated for 60 mins by radiometric scintillation counting method. The gist of the method: as §2
Target sequence in this assay (Q9HBH9 whole entry): as the sequence (Q9HBH9 whole entry, looked up) above
For series [7], the target named is T1, MAP kinase-interacting serine/threonine-protein kinase 1. Briefly: Activation of MNK1 in human MDA-MB-231 cells assessed as increase in ERK expression at 25 to 100 uM incubated for 24 hrs by Western blot analysis. In kind it is cell-based. The following applies: filed as activator, dose 25-100 µM. In short, it runs like this: as §3
Background: A western blot detects proteins with antibodies after separation by electrophoresis.
Target sequence in this assay (Q9BUB5 whole entry, looked up): as the sequence (Q9BUB5 whole entry, looked up) above

Series [8] has as its system HEK293. Briefly: Potentiation of MNK1/eIF4E interaction in HEK293 cells assessed as increase in MNK1 phosphorylation at T209/T214 residues at 100 nM preincubated for 24 hrs followed by UV irradiation and recovery for 40 mins by immunoprecipitation based Western blot assay. The series is classed as cell-based. The following applies: Homo sapiens, filed as activator, in the assay text read “MNK1/eIF4G interaction” for “MNK1/eIF4E interaction”. The gist of the method:
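HEK-293 cells were exposed to DMSO or inhibitor (100 nM) for 24 h, irradiated with UV at 60 J/m2 and recovered for 40 min at 37 °C. Endogenous eIF4G was immunoprecipitated from about 2 mg of precleared NP-40 lysate on protein A beads overnight at 4 °C. The IP and input were immunoblotted for MNK1 and p-MNK1.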

In series [9] the target is T1, MAP kinase-interacting serine/threonine-protein kinase 1. As to the kind of experiment: Activation of MNK1 in human MDA-MB-231 cells assessed as increase in MNK1 phosphorylation at T209/T214 residues at 1.6 to 100 uM incubated for 24 hrs by Western blot analysis. In kind it is cell-based. The following applies: filed as activator, dose 1.6-100 µM. The gist of the method:
as §3
Target sequence in this assay (Q9BUB5 whole entry, looked up): as above

Series [10] concerns the target Eukaryotic translation initiation factor 4E (Homo sapiens) (UniProt P06730). As to the kind of experiment: Inhibition of eIF4E phosphorylation in human MDA-MB-231 cells at 5 to 20 uM pretreated for 3 hrs followed by UV irradiation and recovery for 40 mins with compound by Western blot analysis. The series is classed as cell-based. The following applies: dose 5-20 µM, time 220.0 min. The gist of the method: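 MDA-MB-231 cells were pretreated with inhibitor for 3 h and then UV-irradiated. They recovered for 40 min at 37 °C with the inhibitor still present. Total lysates were immunoblotted for phospho-eIF4E and pathway markers (p-MNK1, p-p38, p-HSP27, p-ERK, p-p90RSK).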

Series [11] has as its system IMR-90. Briefly: Cytotoxicity against human IMR-90 cells assessed as reduction in cell viability measured after 72 hrs by crystal violet staining based assay. The series is classed as functional. In short, it runs like this: (§4)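 Cells were seeded at 6000 cells/cm2, and 24 h later were treated with a range of concentrations (DMSO below 0.5%) for 72 h. They were fixed with 4% formaldehyde for 30 min and stained with 0.5% crystal violet for 15 min. Dye was eluted in 15% acetic acid and read as OD at 595 nm. Results are from three independent experiments, reported as SD; GI50 values were derived from the curves.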

Series [12] has as its system MDA-MB-231. Briefly: Growth inhibition of human MDA-MB-231 cells measured after 72 hrs by crystal violet staining based assay. The series is classed as functional. In short, it runs like this:
as §4

The target in series [13] is T3, MAP kinase-interacting serine/threonine-protein kinase 1/2 (Homo sapiens). Briefly: Inhibition of MNK1/MNK2 in human MDA-MB-231 cells assessed as inhibition of eIF4E phosphorylation at 20 uM incubated for 24 hrs by Western blot analysis. In kind it is cell-based. In short, it runs like this: as §3
Series [14] deals with MDA-MB-231. As to the kind of experiment: Cytotoxicity against human MDA-MB-231 cells assessed as reduction in cell viability measured after 72 hrs by crystal violet staining based assay. The following applies: dose 2.5-40 µM, DDE = dose-dependent effect. The series is classed as functional. The gist of the method: as §4
In series [15] the target is T3, MAP kinase-interacting serine/threonine-protein kinase 1/2 (Homo sapiens). Briefly: Inhibition of MNK1/MNK2 in human MDA-MB-468 cells assessed as inhibition of eIF4E phosphorylation incubated for 24 hrs by Western blot analysis. In kind it is cell-based. The following applies: dose 0.3-10 µM, DDE = dose-dependent effect.
The test system of series [16] is MCF7. Briefly: Growth inhibition of human MCF7 cells measured after 72 hrs by crystal violet staining based assay. In kind it is functional. In short, it runs like this: as §4
Series [17] has as its system IMR-90. Briefly: Cytotoxicity against human IMR-90 cells assessed as reduction in cell viability at 20 uM measured after 72 hrs by crystal violet staining based assay. In kind it is toxicity. The following applies: imr-90, 72 h. In short, it runs like this:
as §4

Series [18] has as its system IMR-90. As to the kind of experiment: Cytotoxicity against human IMR-90 cells assessed as increase in dead cells at 2.5 to 40 uM by Hoechst/propidium iodide staining based microscopic analysis. The series is classed as toxicity, cell-based. The following applies: imr-90, 40 µM, dose 2.5-40 µM. In short, it runs like this:
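Cells were grown and treated for 72 h as in the crystal violet assay, with cisplatin and DMSO as controls. Before fixation, PI (2.5 μM) and Hoechst (0.05 mg/mL) were added to the medium for 30 min. At least 100 cells per condition were counted microscopically, and PI-positive cells were scored as a percentage of Hoechst-positive cells. Three independent experiments were done.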

The target of series [19] is T3, MAP kinase-interacting serine/threonine-protein kinase 1/2 (Homo sapiens). As to the kind of experiment: Inhibition of MNK1/MNK2 in human IMR-90 cells assessed as inhibition of eIF4E phosphorylation incubated for 24 hrs by Western blot analysis. In kind it is cell-based. The following applies: dose 0.3-10 µM, DDE = dose-dependent effect.
The test system of series [20] is MDA-MB-231. Briefly: Cytotoxicity against human MDA-MB-231 cells assessed as reduction in cell viability at 20 uM measured after 72 hrs by crystal violet staining based assay relative to control. In kind it is functional. In short, it runs like this: as §4
The target in series [21] is T1, MAP kinase-interacting serine/threonine-protein kinase 1. Briefly: Inhibition of MNK1 in human MDA-MB-231 cells assessed as inhibition of eIF4E phosphorylation at 10 uM by Western blot analysis. To be noted: time 0.5-72 hrs, TDE = time-dependent effect. The series is classed as cell-based. In short, it runs like this:
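MDA-MB-231 cells were exposed to 10 μM inhibitor for various times. Phospho-eIF4E (Ser209) versus total eIF4E was then assessed by immunoblot of total lysates (20–25 μg protein), with ECL detection.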
Target sequence in this assay (Q9BUB5 whole entry, looked up): as above

Series [22] has as its target T3, MAP kinase-interacting serine/threonine-protein kinase 1/2 (Homo sapiens). As to the kind of experiment: Inhibition of MNK1/MNK2 in human MCF7 cells assessed as inhibition of eIF4E phosphorylation incubated for 24 hrs by Western blot analysis. The following applies: dose 0.3-10 µM, DDE = dose-dependent effect. In kind it is cell-based.
The test system of series [23] is MDA-MB-468. Briefly: Growth inhibition of human MDA-MB-468 cells measured after 72 hrs by crystal violet staining based assay. In kind it is functional. In short, it runs like this: as §4

Eukaryotic translation initiation factor 4E (Homo sapiens), sequence (P06730 whole entry): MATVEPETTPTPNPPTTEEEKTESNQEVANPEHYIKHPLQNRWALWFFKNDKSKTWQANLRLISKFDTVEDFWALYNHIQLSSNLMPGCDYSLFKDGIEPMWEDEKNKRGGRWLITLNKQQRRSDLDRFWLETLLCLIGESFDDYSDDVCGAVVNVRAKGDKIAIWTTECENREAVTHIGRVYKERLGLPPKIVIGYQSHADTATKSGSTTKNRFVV

As for `COc1ccccc1-c1cc(-c2ccc(C)cc2)c2c(N)n[nH]c2n1`, the Activity is 61% in series [1] and 123% in [2].

For `COc1cccc(-c2cc(-c3ccccc3)c3c(N)n[nH]c3n2)c1`, in series [3], the Ratio IC50 is 4. In addition, the results for the Activity in [1] and in [2] were 38% and 74%, respectively. In addition, the IC50 is 4.2 µM in series [4] and 22 µM in series [6]. The inhibition entry in series [5] is “Dde”.

`Nc1c2c(-c3ccccc3)c(Cl)c(Cl)nc2nn1-c1ccccc1`: the Activity in series [1] was determined as 103%; in [2] it was 102%.

As for `COc1ccc(-c2cc(-c3ccccc3)nc3[nH]nc(N)c23)cc1`, the Activity in series [1] stood at 25%; in [2] it was 74%.

Consider `Cc1cc(Nc2cc(N)ncn2)c(=O)n2c1C(=O)NC21CCCCC1`, for which the outcome in [7], in series [8] and in series [9] was Active.

As to `Nc1n[nH]c2nc(-c3ccccc3)cc(-c3ccccc3)c12`, the inhibition result in series [10] and in series [13] was “Active” throughout. Further, the GI50 in [11] was more than 40 µM; in [12] it was 15.1 µM; in [16] it was 8.46 µM; in series [23] it was 14.5 µM. Also, the Activity result in series [14] was “Dde”; in [1], 14%; in [2], 52%; in series [17], “Non-Toxic”; in series [18], “Non-Toxic”; in series [20] it was 60%. Further, the inhibition result in series [15] was “Dde”; in [5], “Dde”; in series [19], “Dde”; in series [21] it was “Tde”; in series [22] it was “Dde”.

With `COc1ccc(-c2cc(-c3ccccc3)nc3c2c(N)nn3C)cc1`, the Activity in series [1] is 102%; in series [2], 145%.

As for `Cn1nc(N)c2c(-c3ccccc3)cc(-c3ccccc3)nc21`, the figures for the Activity in series [1] and in series [2] were 80% and 117%, respectively.

As to `COc1ccc(-c2cc(-c3cccc(OC)c3)nc3[nH]nc(N)c23)cc1`, the Activity turned out to be 41% in [1] and 92% in [2].

`Nc1c2cc(-c3c(Cl)cccc3Cl)c(Cl)nc2nn1-c1ccccc1`: the Activity is 97% in series [1] and 99% in [2].

Regarding `Cn1nc(N)c2cccnc21`, the results for the Activity in [1] and in series [2] were 106% and 95%, respectively.

With `COc1ccc(-c2cc(-c3ccccc3OC)nc3[nH]nc(N)c23)cc1`, the Activity in series [1] turned out to be 63%; in series [2], 109%.

As to `COc1cccc(-c2cc(-c3ccc(F)cc3)c3c(N)n[nH]c3n2)c1`, the results for the Activity in series [1] and in series [2] were 51% and 82%, respectively.

Consider `Nc1n[nH]c2ncccc12`, for which the figures for the Activity in series [1] and in series [2] were 95% and 102%, respectively.

As for `COc1ccc(-c2cc(-c3ccc(OC)cc3)c3c(N)n[nH]c3n2)cc1`, the Activity in [1] was determined as 60%; in series [2], 101%.

As to `Nc1n[nH]c2nc(-c3ccccc3)cc(-c3ccc(F)cc3)c12`, the Ratio IC50 in [3] turned out to be 4. Further, the Activity in [1] was 31%; in series [2] it was 62%. Further, the concentration for half-maximal inhibition (IC50) amounted to 1.3 µM in [4] and 4.1 µM in series [6]. Further, the inhibition result in series [5] is “Dde”.

As for `COc1ccc(-c2cc(-c3ccc(OC)cc3)c3c(N)nn(C)c3n2)cc1`, the results for the Activity in [1] and in [2] were 94% and 154%, respectively.

Consider `COc1ccc(-c2cc(-c3ccc(C)cc3)c3c(N)n[nH]c3n2)cc1`, for which the Activity in series [1] came out at 45%; in [2], 82%.

In general, IC50 refers to the concentration that gives 50% inhibition. As usually defined, the GI50 is the concentration at which growth is held to half of that of the control.
